Measurements reported in ChEMBL document CHEMBL3124932, “Design, synthesis and evaluation of genistein-O-alkylbenzylamines as potential multifunctional agents for the treatment of Alzheimer's disease” (Eur J Med Chem, 2014).

Legend:
Mus musculus = assay: Cognition enhancing effect against scopolamine-induced memory deficit in po dosed Kunming mouse assessed as increase in latency time administered 1 hr before training followed by scopolamine challenge for 7 days measured after 24 hrs by step-down passive avoidance test; format: functional, organism-based
Summary of the method: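 Kunming mice, six weeks old, 18–22 g, either sex, n=10 per group. Oral dosing at 2, 6, 18 or 3, 9, 27 mg/kg in vegetable oil, 1 h before training; vehicle as negative control. Scopolamine (3 mg/kg i.p., in saline) given 30 min later. Behavioural testing after 7 days of treatment. Step-down training used a 0.5 mA, 2 s foot shock. Latency measured 24 h later, cut-off 300 s; mean ± SEM.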

[1] = molecular target: Amyloid-beta precursor protein (Homo sapiens) (UniProt P05067); assay: Induction of amyloid beta (1 to 42) (unknown origin) disaggregation assessed as reduction of Cu2+-induced amyloid beta fibril formation at 25 uM after 24 hrs by thioflavin T fluorescence method; parameters: scale not given: the % may be the effect or the level left
Summary of the method: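 Aβ1-42 (25 µM final, HFIP-pretreated) and Cu2+ (25 µM) in HEPES pH 6.6 with 150 mM NaCl, incubated 24 h at 37 °C. Test compound (25 µM final) then added for a further 24 h at 37 °C, wells sealed. Read by ThT in glycine-NaOH pH 8.5 (ex 446/em 490 nm). DMSO 12.5% final; triplicate.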

[2] = molecular target: Amyloid-beta precursor protein (Homo sapiens) (UniProt P05067); assay: Inhibition of Cu2+-induced amyloid beta (1 to 42) (unknown origin) aggregation after 24 hrs by thioflavin T fluorescence method
Summary of the method: (§1)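 Aβ1-42 (25 µM final, HFIP-pretreated) with an equimolar amount of Cu2+ (25 µM) in HEPES pH 6.6 with 150 mM NaCl. Incubated with or without compound (10–35 µM final) 24 h at 37 °C. ThT in glycine-NaOH pH 8.5 added, fluorescence ex 446/em 490 nm. DMSO 12.5% final. Percent inhibition relative to no-inhibitor wells; triplicate, mean of 3 independent experiments.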

[3] = molecular target: Amyloid-beta precursor protein (Homo sapiens) (UniProt P05067); assay: Inhibition of self-induced amyloid beta (1 to 42) (unknown origin) aggregation after 24 hrs by thioflavin T fluorescence method
Summary of the method: (§2)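 HFIP-pretreated Aβ1-42 (25 µM final) incubated with compound (10–50 µM) in 50 mM phosphate pH 7.4 for 24 h at 37 °C, wells sealed. ThT in glycine-NaOH pH 8.5 added; fluorescence ex 446/em 490 nm. DMSO 12.5% final. Percent inhibition relative to peptide without inhibitor; triplicate, mean of 3 independent experiments.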

[4] = molecular target: Amyloid-beta precursor protein (Homo sapiens) (UniProt P05067); assay: Inhibition of Cu2+-induced amyloid beta (1 to 42) (unknown origin) aggregation at 25 uM after 24 hrs by thioflavin T fluorescence method; summary of the method: as §1
[5] = molecular target: Amyloid-beta precursor protein (Homo sapiens) (UniProt P05067); assay: Inhibition of self-induced amyloid beta (1 to 42) (unknown origin) aggregation at 25 uM after 24 hrs by thioflavin T fluorescence method; summary of the method: as §2
Acetylcholinesterase [6] = molecular target: T1, Acetylcholinesterase (Electrophorus electricus, UniProt O42275); assay: Mixed-type inhibition of electric eel AchE using acetylthiocholine as substrate after 15 mins by Lineweaver-Burk plot analysis
Summary of the method: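 Purified eel AChE in 0.1 M phosphate pH 8.0 with DTNB. Three inhibitor concentrations preincubated with enzyme 15 min at 37 °C, then acetylthiocholine added at varied concentrations. Hydrolysis followed at 412 nm, with no-inhibitor controls. Lineweaver-Burk plots fitted by weighted least squares; slopes replotted against inhibitor concentration, Ki taken as the negative x-intercept.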

[7] = Antioxidant activity assessed as trolox equivalent of APPH-induced radical scavenging activity at 1 to 10 uM preincubated for 15 mins followed by AAPH challenge measured every minute for 90 minutes by ORAC fluorescence assay; format: functional
Summary of the method: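 ORAC-FL in phosphate buffer pH 7.4. Samples (1–10 µM) preincubated with fluorescein (150 nM final) 15 min at 37 °C, then AAPH (12 mM final) added. Fluorescence (ex 485/em 535 nm) read each minute for 90 min. Net AUC over blank converted to Trolox equivalents using a 1–8 µM Trolox curve. Duplicates, at least 3 independent assays.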

[8] = molecular target: Butyrylcholinesterase (Rattus norvegicus) (UniProt Q9JKC1); assay: Inhibition of rat serum BuChE using butyrylthiocholine iodide as substrate at 50 uM after 15 mins by Ellman's method
Summary of the method: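 Modified Ellman assay in phosphate buffer pH 7.4. Enzyme sources: AChE from 5% rat cortex homogenate, preincubated 5 min with iso-OMPA to block BuChE; BuChE from 25% rat serum. Substrates were acetylthiocholine or butyrylthiocholine iodide. Compounds incubated 15 min at 37 °C, then DTNB added; A405 read. IC50 derived; triplicate, 3 independent experiments; "no active" means under 5% inhibition at 50 µM.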

Acetylcholinesterase [9] = molecular target: Acetylcholinesterase (Homo sapiens, UniProt P22303); assay: Inhibition of human erythrocytes AchE using acetylthiocholine iodide as substrate after 15 mins by Ellman's method
Acetylcholinesterase [10] = molecular target: T1, Acetylcholinesterase; assay: Inhibition of electric eel AchE using acetylthiocholine iodide as substrate after 15 mins by Ellman's method
Acetylcholinesterase [11] = molecular target: T2, Acetylcholinesterase (Rattus norvegicus, UniProt P37136); assay: Inhibition of rat cortex homogenate AchE using acetylthiocholine iodide as substrate after 15 mins by Ellman's method
T2 sequence (P37136 whole entry): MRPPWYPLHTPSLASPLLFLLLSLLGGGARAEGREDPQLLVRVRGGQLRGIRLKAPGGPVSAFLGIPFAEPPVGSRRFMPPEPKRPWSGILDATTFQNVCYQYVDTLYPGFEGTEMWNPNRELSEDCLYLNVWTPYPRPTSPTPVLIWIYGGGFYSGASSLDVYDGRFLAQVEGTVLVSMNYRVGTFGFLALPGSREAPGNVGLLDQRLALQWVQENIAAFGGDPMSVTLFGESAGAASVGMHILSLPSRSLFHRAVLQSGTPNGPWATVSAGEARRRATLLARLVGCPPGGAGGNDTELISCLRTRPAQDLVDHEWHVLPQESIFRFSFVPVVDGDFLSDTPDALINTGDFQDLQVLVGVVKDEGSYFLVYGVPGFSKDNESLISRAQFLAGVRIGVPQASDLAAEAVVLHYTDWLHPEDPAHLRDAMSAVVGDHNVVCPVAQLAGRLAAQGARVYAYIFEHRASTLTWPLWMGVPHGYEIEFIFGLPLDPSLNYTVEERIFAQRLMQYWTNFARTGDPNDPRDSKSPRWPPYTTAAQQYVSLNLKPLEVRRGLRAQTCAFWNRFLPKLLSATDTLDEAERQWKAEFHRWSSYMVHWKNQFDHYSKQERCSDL

Amyloid-beta precursor protein (Homo sapiens), sequence (P05067 whole entry): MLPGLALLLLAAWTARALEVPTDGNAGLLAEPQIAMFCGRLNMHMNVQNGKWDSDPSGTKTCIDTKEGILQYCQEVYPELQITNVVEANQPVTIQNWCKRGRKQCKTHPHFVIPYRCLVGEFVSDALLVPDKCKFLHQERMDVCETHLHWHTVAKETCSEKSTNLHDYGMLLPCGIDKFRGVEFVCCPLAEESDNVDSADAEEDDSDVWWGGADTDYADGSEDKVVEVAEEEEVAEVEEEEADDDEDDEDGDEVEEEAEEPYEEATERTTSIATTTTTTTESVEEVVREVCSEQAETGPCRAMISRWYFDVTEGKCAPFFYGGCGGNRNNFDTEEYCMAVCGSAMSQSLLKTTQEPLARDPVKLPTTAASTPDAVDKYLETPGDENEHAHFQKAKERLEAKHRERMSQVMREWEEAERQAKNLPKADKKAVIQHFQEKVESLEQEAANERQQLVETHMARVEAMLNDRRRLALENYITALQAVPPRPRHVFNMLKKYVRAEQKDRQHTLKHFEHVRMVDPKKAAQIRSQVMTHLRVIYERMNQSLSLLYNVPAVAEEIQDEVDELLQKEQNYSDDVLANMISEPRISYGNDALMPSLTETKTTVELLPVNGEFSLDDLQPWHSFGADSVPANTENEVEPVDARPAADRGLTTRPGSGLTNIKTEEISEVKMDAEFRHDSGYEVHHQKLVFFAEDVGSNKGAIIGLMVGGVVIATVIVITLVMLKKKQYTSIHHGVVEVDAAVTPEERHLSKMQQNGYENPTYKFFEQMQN
T1 sequence (O42275 whole entry): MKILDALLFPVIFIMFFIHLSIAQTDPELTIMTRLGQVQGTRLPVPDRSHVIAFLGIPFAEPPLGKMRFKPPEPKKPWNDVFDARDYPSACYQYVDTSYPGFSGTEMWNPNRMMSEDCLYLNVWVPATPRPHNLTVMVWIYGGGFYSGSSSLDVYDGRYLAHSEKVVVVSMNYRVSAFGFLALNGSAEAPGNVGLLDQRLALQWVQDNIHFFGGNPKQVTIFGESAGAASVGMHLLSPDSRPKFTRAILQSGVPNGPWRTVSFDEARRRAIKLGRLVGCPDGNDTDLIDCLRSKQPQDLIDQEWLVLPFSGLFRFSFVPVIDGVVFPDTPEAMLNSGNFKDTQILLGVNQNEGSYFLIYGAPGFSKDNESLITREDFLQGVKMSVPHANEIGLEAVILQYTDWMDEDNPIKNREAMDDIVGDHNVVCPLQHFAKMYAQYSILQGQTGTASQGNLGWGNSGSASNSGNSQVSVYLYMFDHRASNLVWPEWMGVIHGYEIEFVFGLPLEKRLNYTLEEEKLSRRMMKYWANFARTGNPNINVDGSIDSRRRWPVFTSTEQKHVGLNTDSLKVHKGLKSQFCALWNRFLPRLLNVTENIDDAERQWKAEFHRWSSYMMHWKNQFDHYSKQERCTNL
Butyrylcholinesterase (Rattus norvegicus), sequence (Q9JKC1 as listed by the source): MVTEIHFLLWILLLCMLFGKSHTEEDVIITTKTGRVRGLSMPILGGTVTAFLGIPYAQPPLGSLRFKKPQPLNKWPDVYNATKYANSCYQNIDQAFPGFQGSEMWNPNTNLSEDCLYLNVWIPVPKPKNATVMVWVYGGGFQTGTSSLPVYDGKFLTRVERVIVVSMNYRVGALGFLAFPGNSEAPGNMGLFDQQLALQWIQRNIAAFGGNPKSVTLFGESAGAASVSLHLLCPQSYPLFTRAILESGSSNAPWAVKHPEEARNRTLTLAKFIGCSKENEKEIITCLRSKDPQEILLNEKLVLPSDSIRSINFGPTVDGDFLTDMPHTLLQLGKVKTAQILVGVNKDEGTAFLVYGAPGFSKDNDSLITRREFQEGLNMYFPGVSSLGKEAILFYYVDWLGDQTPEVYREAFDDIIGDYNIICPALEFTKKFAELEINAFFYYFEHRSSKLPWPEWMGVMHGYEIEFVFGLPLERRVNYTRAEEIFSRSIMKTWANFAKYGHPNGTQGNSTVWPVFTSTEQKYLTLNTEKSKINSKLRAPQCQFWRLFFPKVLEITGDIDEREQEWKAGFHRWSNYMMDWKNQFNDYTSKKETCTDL
Acetylcholinesterase (Homo sapiens, UniProt P22303), sequence (P22303 whole entry): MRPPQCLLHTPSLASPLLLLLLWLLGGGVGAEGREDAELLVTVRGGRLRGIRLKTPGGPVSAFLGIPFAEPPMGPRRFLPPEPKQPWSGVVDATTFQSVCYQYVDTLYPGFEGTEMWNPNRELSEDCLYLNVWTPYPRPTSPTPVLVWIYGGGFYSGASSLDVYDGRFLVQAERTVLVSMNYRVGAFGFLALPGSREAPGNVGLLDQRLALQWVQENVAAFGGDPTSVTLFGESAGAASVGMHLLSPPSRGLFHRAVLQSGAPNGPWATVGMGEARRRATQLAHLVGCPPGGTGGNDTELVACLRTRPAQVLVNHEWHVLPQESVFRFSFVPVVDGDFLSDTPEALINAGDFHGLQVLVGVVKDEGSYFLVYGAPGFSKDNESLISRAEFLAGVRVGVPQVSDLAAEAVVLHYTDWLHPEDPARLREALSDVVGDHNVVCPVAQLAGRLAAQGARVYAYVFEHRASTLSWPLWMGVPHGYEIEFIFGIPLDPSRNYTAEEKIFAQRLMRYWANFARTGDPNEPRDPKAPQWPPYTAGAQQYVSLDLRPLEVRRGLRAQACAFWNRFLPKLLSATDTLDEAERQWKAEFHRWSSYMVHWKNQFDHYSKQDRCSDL

CCN(CCCCOc1ccc(-c2coc3cc(OCCCCN(CC)Cc4ccccc4OC)cc(O)c3c2=O)cc1)Cc1ccccc1OC
Activity (Mus musculus): Dose-dependent effect
Activity [1]: 72.1%
inhibition [2]: Dose-dependent effect
inhibition [3]: Dose-dependent effect
inhibition [4]: 77.8%
inhibition [5]: 35%
Ki (Acetylcholinesterase [6]): 140 nM
Activity [7]: 0.3
inhibition [8]: 20%
IC50 (Acetylcholinesterase [9]): 350 nM
IC50 (Acetylcholinesterase [10]): 140 nM
IC50 (Acetylcholinesterase [11]): 90 nM
